Data reported in ChEMBL document CHEMBL2380302, “Synthesis of 3-O-propargylated betulinic acid and its 1,2,3-triazoles as potential apoptotic agents” (Eur J Med Chem, 2013).
The source made the active and inactive calls. The calls are words filed in the database; no cut-off is given here.

What was measured:
SF-295 = assay: Cytotoxicity against human SF295 cells at 20 uM after 48 hrs by SRB assay; format: functional; conditions: SF-295, 48 h, read-out: GI
In short: (§1)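 Cells grown in RPMI-1640/MEM with 10% FCS and penicillin/streptomycin at 37 °C in 5% CO2. They adhered overnight in 96-well plates and were exposed to compound for 48 h. Cells were then fixed with ice-cold 50% TCA for 60 min and stained with 0.4% SRB in 1% acetic acid for 30 min. Dye was solubilised in 10 mM Tris base and OD read at 570 nm (reference 620 nm).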

THP-1 = assay: Cytotoxicity against human THP1 cells at 20 uM after 48 hrs by SRB assay; format: functional; conditions: THP-1, 48 h, read-out: GI; in short: as §1
HL-60 [1] = assay: Cytotoxicity against human HL60 cells at 20 uM after 48 hrs by SRB assay; format: functional; conditions: HL-60, 48 h, read-out: GI
In short: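 HL-60 suspension cells in RPMI-1640/MEM with 10% FCS at 37 °C in 5% CO2 were plated in 96 wells and exposed to compound for 48 h. Cells were fixed with 80% TCA and pelleted at 1500 rpm for 15 min. Staining used 0.4% SRB in 1% acetic acid for 30 min; dye was dissolved in 10 mM Tris base and OD read at 570/620 nm.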

HCT-15 = assay: Cytotoxicity against human HCT15 cells at 20 uM after 48 hrs by SRB assay; format: functional; conditions: HCT-15, 48 h, read-out: GI; in short: as §1
A549 = assay: Cytotoxicity against human A549 cells at 20 uM after 48 hrs by SRB assay; format: functional; conditions: A549, 48 h, read-out: GI; in short: as §1
PC-3 = assay: Cytotoxicity against human PC3 cells at 20 uM after 48 hrs by SRB assay; format: functional; conditions: PC-3, 48 h, read-out: GI; in short: as §1
DU-145 = assay: Cytotoxicity against human DU145 cells at 20 uM after 48 hrs by SRB assay; format: functional; conditions: DU-145, 48 h, read-out: GI; in short: as §1
HL-60 [2] = assay: Induction of apoptosis in human HL60 cells assessed as DNA ladder formation at 5 uM after 6 hrs by DNA agarose gel electrophoresis; format: functional, cell-based
In short: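 HL-60 cells (2 × 10⁶/well/2 mL) were treated at 5 µM for 6 h, then pelleted and washed in PBS. DNA was extracted with phenol:chloroform:isoamyl alcohol and ethanol-precipitated. It was run on 1% agarose in TAE at 80 V for 1.5 h.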

SMILES: O=c1[nH]cc(F)c(=O)[nH]1 [FLUOROURACIL]
- inhibition of growth at 20 µM (SF-295): 73%
- inhibition of growth at 20 µM (THP-1): 83%
- inhibition of growth at 20 µM (HL-60 [1]): 89%
- inhibition of growth at 20 µM (HCT-15): 72%
- inhibition of growth at 20 µM (A549): 75%
- inhibition of growth at 20 µM (PC-3): 64%
- inhibition of growth at 20 µM (DU-145): 72%

SMILES: CC[C@@]1(O)C(=O)OCc2c1cc1n(c2=O)Cc2cc3ccccc3nc2-1
- Activity (HL-60 [2]): Active
